The target in test [1] is Phosphatidylinositol 4,5-bisphosphate 3-kinase catalytic subunit alpha isoform (Homo sapiens, UniProt P42336). The experiment in a line: Inhibition of PI3K expressed in Escherichia coli by microtiter plate-based fluorescence polarization assay. The procedure, abridged:
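Fluorescence polarization assay of PI3K activity with PIP2 substrate. Reactions contained 20 mM Hepes pH 7.5, 2 mM MgCl2, 0.05% CHAPS, 0.01% βME, 20 µM PIP2 and 25 µM ATP, and ran 15–30 min at room temperature. They were stopped with buffer holding 10 nM TAMRA-labeled probe and 40 nM GST-GRP1 (E. coli-expressed detector), then incubated 1–2 h before FP readout.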
(In general: Polarisation of emitted light reports the rotation of a fluorescent probe.)

Test [2] concerns the target Serine/threonine-protein kinase mTOR (Homo sapiens, UniProt P42345). The experiment in a line: Inhibition of mTOR.
Test [3] relates to LNCaP. The experiment in a line: Growth inhibition of human LNCap cells. It is filed as functional, cell-based.

Structures are written as SMILES.

A word on the IC50: it is the concentration at which inhibition is half-maximal. A high value points to a need for much substance.

Phosphatidylinositol 4,5-bisphosphate 3-kinase catalytic subunit alpha isoform, sequence (P42336 whole entry, canonical isoform): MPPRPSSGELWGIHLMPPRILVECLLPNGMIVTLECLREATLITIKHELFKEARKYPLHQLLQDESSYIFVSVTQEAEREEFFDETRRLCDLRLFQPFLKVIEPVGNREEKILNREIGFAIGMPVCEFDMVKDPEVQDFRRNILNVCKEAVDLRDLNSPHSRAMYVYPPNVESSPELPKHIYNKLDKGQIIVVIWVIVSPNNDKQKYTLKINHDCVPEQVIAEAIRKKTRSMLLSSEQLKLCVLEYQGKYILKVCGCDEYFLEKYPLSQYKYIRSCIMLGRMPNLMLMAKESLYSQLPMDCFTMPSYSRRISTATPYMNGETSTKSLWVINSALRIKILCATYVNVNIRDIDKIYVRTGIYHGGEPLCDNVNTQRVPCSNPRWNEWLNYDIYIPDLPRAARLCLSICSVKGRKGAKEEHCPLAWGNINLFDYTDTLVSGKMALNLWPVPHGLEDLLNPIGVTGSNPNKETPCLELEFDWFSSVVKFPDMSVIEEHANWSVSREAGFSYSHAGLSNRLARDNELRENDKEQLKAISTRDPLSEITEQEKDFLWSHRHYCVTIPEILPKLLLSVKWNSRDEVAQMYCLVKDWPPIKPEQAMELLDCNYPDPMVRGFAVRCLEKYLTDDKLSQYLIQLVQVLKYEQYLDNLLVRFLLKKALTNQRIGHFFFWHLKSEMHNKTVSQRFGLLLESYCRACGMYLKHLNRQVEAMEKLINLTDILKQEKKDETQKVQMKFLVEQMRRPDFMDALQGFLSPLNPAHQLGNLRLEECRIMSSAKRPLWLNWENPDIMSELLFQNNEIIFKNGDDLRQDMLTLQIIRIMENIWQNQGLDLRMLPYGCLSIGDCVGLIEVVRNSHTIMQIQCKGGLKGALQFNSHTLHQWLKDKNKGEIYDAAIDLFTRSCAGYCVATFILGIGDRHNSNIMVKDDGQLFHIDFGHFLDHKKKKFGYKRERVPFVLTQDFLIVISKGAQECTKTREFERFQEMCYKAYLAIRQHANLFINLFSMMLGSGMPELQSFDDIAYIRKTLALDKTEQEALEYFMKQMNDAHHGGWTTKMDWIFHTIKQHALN

Turning to `CCN(CC)CCN(C)/C=C1/C(=O)O[C@H](COC)[C@@]2(C)C1=C(O)C(=O)C1=C2[C@H](OC(C)=O)C[C@]2(C)[C@@H](O)CC[C@@H]12`, the IC50 amounted to 50 nM in test [1], 767 nM in test [2] and 2590 nM in test [3].
Regarding `C=CCN(/C=C1/C(=O)O[C@H](COC)[C@@]2(C)C1=C(O)C(=O)C1=C2[C@H](OC(C)=O)C[C@]2(C)C(=O)CC[C@@H]12)CC=C` [SONOLISIB], the IC50 amounted to 88 nM in test [1], 3100 nM in test [2] and 573 nM in test [3].
In the same order, the values of `COC[C@H]1OC(=O)/C(=C/N(C)CC(O)CO)C2=C(O)C(=O)C3=C([C@H](OC(C)=O)C[C@]4(C)[C@@H](O)CC[C@@H]34)[C@]21C` (some centres not stated) are 199 nM, 1870 nM and 168 nM.
Regarding `COC[C@H]1OC(=O)/C(=C/N(C)CC(=O)OC(C)(C)C)C2=C(O)C(=O)C3=C([C@H](OC(C)=O)C[C@]4(C)[C@@H](O)CC[C@@H]34)[C@]21C`, the IC50 amounted to 1580 nM in test [1], 13900 nM in test [2] and 174 nM in test [3].
In the case of `COC[C@H]1OC(=O)/C(=C/NCCCN(C)C)C2=C(O)C(=O)C3=C([C@H](OC(C)=O)C[C@]4(C)[C@@H](O)CC[C@@H]34)[C@]21C`, the concentration for half-maximal inhibition (IC50) is over 10000 nM in test [1], over 20000 nM in test [2] and 2020 nM in test [3].
`COC[C@H]1OC(=O)/C(=C/N2CCC(C(=O)O)CC2)C2=C(O)C(=O)C3=C([C@H](OC(C)=O)C[C@]4(C)[C@@H](O)CC[C@@H]34)[C@]21C`: the figures for the IC50 in test [1], in test [2] and in test [3] were 33 nM, 822 nM and 500 nM, respectively.
In the case of `COC[C@H]1OC(=O)/C(=C/N2CCN(CCCN3CCOCC3)CC2)C2=C(O)C(=O)C3=C([C@H](OC(C)=O)C[C@]4(C)[C@@H](O)CC[C@@H]34)[C@]21C`, the IC50 is 45 nM in test [1], 1200 nM in test [2] and 637 nM in test [3].
On the same counts, the results for `COC[C@H]1OC(=O)/C(=C/N2CCN(C)CC2)C2=C(O)C(=O)C3=C([C@H](OC(C)=O)C[C@]4(C)[C@@H](O)CC[C@@H]34)[C@]21C` are 90 nM, 829 nM and 1090 nM.
For the molecule `COC[C@H]1OC(=O)/C(=C/N(C)CCCC(=O)O)C2=C(O)C(=O)C3=C([C@H](OC(C)=O)C[C@]4(C)[C@@H](O)CC[C@@H]34)[C@]21C`, the IC50 in test [1] turned out to be 193 nM; in test [2], 12600 nM; in test [3], 365 nM.
As to `COC[C@H]1OC(=O)/C(=C/N(CCN(C)C)Cc2ccccc2)C2=C(O)C(=O)C3=C([C@H](OC(C)=O)C[C@]4(C)[C@@H](O)CC[C@@H]34)[C@]21C`, the results for the IC50 in test [1], in test [2] and in test [3] were 66 nM, 5600 nM and 1430 nM, respectively.
For the molecule `COC[C@H]1OC(=O)/C(=C/NC(C)(C)C)C2=C(O)C(=O)C3=C([C@H](OC(C)=O)C[C@]4(C)[C@@H](O)CC[C@@H]34)[C@]21C`, the IC50 in test [1] was over 10000 nM; in test [2] it was over 20000 nM; in test [3] it was 40700 nM.
In the case of `COC[C@H]1OC(=O)/C(=C/N(C)CCCN2CCN(C)CC2)C2=C(O)C(=O)C3=C([C@H](OC(C)=O)C[C@]4(C)[C@@H](O)CC[C@@H]34)[C@]21C`, the IC50 in test [1] worked out at 10 nM; in test [2], 2330 nM; in test [3], 465 nM.
Regarding `COC[C@H]1OC(=O)/C(=C/N2CCC(c3ccccc3)CC2)C2=C(O)C(=O)C3=C([C@H](OC(C)=O)C[C@]4(C)[C@@H](O)CC[C@@H]34)[C@]21C`, the values for the IC50 in test [1], in test [2] and in test [3] were 172 nM, 2450 nM and 1520 nM, respectively.
Take `COC[C@H]1OC(=O)/C(=C/N2CCN(C3CCCCC3)CC2)C2=C(O)C(=O)C3=C([C@H](OC(C)=O)C[C@]4(C)[C@@H](O)CC[C@@H]34)[C@]21C`: the figures for the IC50 in test [1], in test [2] and in test [3] were 43 nM, 820 nM and 1470 nM, respectively.
